Source: ChEMBL document CHEMBL4130608, “Isolation, Derivative Synthesis, and Structure-Activity Relationships of Antiparasitic Bromopyrrole Alkaloids from the Marine Sponge Tedania brasiliensis” (J Nat Prod, 2018)
Values after ≈ are worked out from the molar mass of the structure shown.

How the values were obtained:
Plasmodium falciparum [1] = assay: Antiplasmodial activity against drug-sensitive blood stage Plasmodium falciparum 3D7 by SYBR green 1 staining based fluorescence assay; type: functional, organism-based
Method in brief: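 Sorbitol-synchronized ring-stage 3D7 exposed to a range of concentrations (samples in 0.05% DMSO), in triplicate. Then lysed with Tris/EDTA/saponin/Triton buffer containing SYBR Green I (1:20000) for 30 min. IC50 from curve fitting against untreated growth.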

Leishmania amazonensis [2] = assay: Antileishmanial activity against Leishmania amazonensis MHOM/BR/1973/M2269 promastigotes after 24 hrs by MTT assay; type: functional, organism-based; conditions: MHOM/BR/1973/M2269, 24 h
Method in brief: (§1)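 Promastigotes (L. amazonensis, L. infantum; 26 °C, M199 with 20% heat-inactivated FBS, hemin, adenine, L-glutamine, plus 5% human urine for L. infantum) or T. cruzi Y epimastigotes (LIT with hemin, 10% FCS, 28 °C). Exposed to a series of concentrations for 24 h. Viability read by MTT. EC50 from sigmoidal fit of concentration–response. Triplicates, repeated two or three times.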

[3] = Selectivity index, ratio of MDL50 for human HepG2 cells to IC50 for drug-sensitive blood stage Plasmodium falciparum 3D7; type: toxicity; conditions: HepG2 cells versus blood stage Plasmodium falciparum 3D7, read-out: Selectivity Index
Trypanosoma cruzi = assay: Antitrypanosomal activity against Trypanosoma cruzi Y epimastigotes after 24 hrs by MTT assay; type: functional, organism-based; method in brief: as §1
Leishmania infantum = assay: Antileishmanial activity against Leishmania infantum MHOM/BR/1972/LD promastigotes after 24 hrs by MTT assay; type: functional, organism-based; method in brief: as §1
[4] = Cytotoxicity against human HepG2 cells after 24 hrs by MTT assay; type: cell-based; conditions: read-out: MDL50
Method in brief: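 HepG2 cells grown in RPMI-1640 with 10% FBS, seeded at 5 × 10^3 cells/well and allowed to adhere for 18 h. Exposed to 1,000–1 μg/mL for 24 h at 37 °C, 5% CO2. MTT (5 mg/mL stock) added for 3 h, formazan dissolved in DMSO, absorbance read at 570 and 630 nm. Viability expressed as % of untreated control after background subtraction.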

Plasmodium falciparum [5] = assay: Antiplasmodial activity against chloroquine/pyrimethamine-resistant Plasmodium falciparum K1 assessed as reduction in [3H]hypoxanthine incorporation pretreated for 48 hrs followed by [3H]hypoxanthine addition measured after 24 hrs by liquid scintillation counting method; type: functional, organism-based
BMDM = assay: Cytotoxicity against BALB/c mouse BMDM after 24 hrs by MTT assay; type: cell-based
Method in brief: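 Differentiated BALB/c female mouse bone marrow macrophages incubated at 37 °C with increasing concentrations for 24 h. Viability read by MTT and CC50 calculated.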

Leishmania amazonensis [6] = assay: Antileishmanial activity against Leishmania amazonensis amastigotes infected in BALB/c mouse BMDM assessed as reduction in intracellular amastigotes at 50 uM after 24 hrs by microscopic analysis relative to control; type: functional; parameters: scale not given: the % may be the effect or the level left
Method in brief: (§2)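 BALB/c bone marrow macrophages infected with stationary-phase L. amazonensis promastigotes (MOI 10) for 1 h, then washed and held 24 h at 33 °C, 5% CO2. Treated with 6.125, 25, 50 or 100 μM for 24 h at 33 °C. Cells MeOH-fixed and stained. Amastigotes counted in 300 cells per coverslip on triplicate coverslips. Expressed as % reduction versus untreated infected cells. Two independent experiments.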

Leishmania amazonensis [7] = assay: Antileishmanial activity against Leishmania amazonensis amastigotes infected in BALB/c mouse BMDM assessed as reduction in intracellular amastigotes at 100 uM after 24 hrs by microscopic analysis relative to control; type: functional; parameters: scale not given: the % may be the effect or the level left; method in brief: as §2
Leishmania amazonensis [8] = assay: Antileishmanial activity against Leishmania amazonensis amastigotes infected in BALB/c mouse BMDM assessed as reduction in intracellular amastigotes at 25 uM after 24 hrs by microscopic analysis relative to control; type: functional; parameters: scale not given: the % may be the effect or the level left; method in brief: as §2
Leishmania amazonensis [9] = assay: Antileishmanial activity against Leishmania amazonensis amastigotes infected in BALB/c mouse BMDM assessed as reduction in intracellular amastigotes at 6.125 uM after 24 hrs by microscopic analysis relative to control; type: functional; parameters: scale not given: the % may be the effect or the level left; method in brief: as §2
Leishmania amazonensis [10] = assay: Antileishmanial activity against Leishmania amazonensis amastigotes infected in BALB/c mouse BMDM assessed as reduction in intracellular amastigotes after 24 hrs by microscopic analysis; type: functional, organism-based; method in brief: as §2
Plasmodium falciparum [11] = assay: Antiplasmodial activity against chloroquine/cycloguanil/pyrimethamine-resistant blood stage Plasmodium falciparum K1 by SYBR green 1 staining based fluorescence assay; type: functional, organism-based
Method in brief: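 Freshly sorbitol-synchronized ring stages were exposed in triplicate to a concentration series, solubilized in 0.05% DMSO (v/v), alongside sample-free cultures. Cells were lysed for 30 min in 20 mM Tris pH 7.5, 5 mM EDTA, 0.008% saponin and 0.08% Triton X-100 with SYBR green I (1:20000). IC50 was obtained by curve fitting against untreated growth.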

Leishmania donovani = assay: Antileishmanial activity against Leishmania donovani MHOM/ET/67/L82 amastigote forms after 72 hrs by alamar blue staining based fluorescence assay; type: functional, organism-based; conditions: MHOM/ET/67/L82, 72 h
[12] = tested on: Trypanosoma brucei rhodesiense; assay: Antitrypanosomal activity against Trypanosoma brucei rhodesiense STIB 900 bloodstream forms after 72 hrs by alamar blue staining based fluorescence assay; type: functional, organism-based; conditions: STIB 900, 72 h

Row | Structure (SMILES) | IC50 (Plasmodium falciparum [1]) [µM] | EC50 (Leishmania amazonensis [2]) [µM] | EC50 (Trypanosoma cruzi) [µM] | EC50 (Leishmania infantum) [µM] | also measured
1 | O=C(NCCCCCCNCCCCCCNC(=O)c1cc(Br)c(Br)[nH]1)c1cc(Br)c(Br)[nH]1 | 2 | > 100 | > 100 | > 100 | selectivity ratio [3]: 101; CC50 at 24 h [4]: 263 µM
2 | NC1=N/C(=C\CCNC(=O)c2cc(Br)c[nH]2)C(=O)N1 | – | – | – | – | IC50 (Plasmodium falciparum [5]): 1.34 µg/mL (≈ 4.11 µM)
3 | Cc1ccc(C(=O)NCCCCNCCCNC(=O)c2ccc(C)s2)s1 | > 10 | > 100 | > 100 | > 100 | –
4 | O=C(NCCCCNCCCNC(=O)c1cc2ccccc2[nH]1)c1cc2ccccc2[nH]1 | > 10 | > 100 | > 100 | > 100 | –
5 | [N-]=[N+]=NCC(=O)N(CCCCNC(=O)c1cc(Br)c(Br)[nH]1)CCCNC(=O)c1cc(Br)c(Br)[nH]1 | > 10 | > 100 | > 50 | > 100 | –
6 | O=C(NCCSCCNC(=O)c1cc(Br)c(Br)[nH]1)c1cc(Br)c(Br)[nH]1 | > 10 | 43 | 24 | 24 | CC50 (BMDM): 66 µM
7 | O=C(NCCCCNCCCNC(=O)c1cc(Cl)c(Cl)[nH]1)c1cc(Cl)c(Cl)[nH]1 | > 10 | > 100 | > 100 | > 100 | –
8 | O=C(NCCCCNCCCNC(=O)c1ccc(Br)s1)c1ccc(Br)s1 | > 10 | 76 | > 100 | 20 | Activity (Leishmania amazonensis [6]): 58.8%; CC50 (BMDM): > 100 µM; Activity (Leishmania amazonensis [7]): 79.5%; Activity (Leishmania amazonensis [8]): 41.5%; Activity (Leishmania amazonensis [9]): 46.4%; Activity (Leishmania amazonensis [10]): Dose-dependent effect
9 | O=C(NCCCNCCCCNCCCNC(=O)c1cc(Br)c(Br)[nH]1)c1cc(Br)c(Br)[nH]1 | 2 | 44 | > 100 | 18 to 19 | Activity (Leishmania amazonensis [6]): 51%; CC50 (BMDM): > 100 µM; Activity (Leishmania amazonensis [7]): 81.2%; selectivity ratio [3]: 52; CC50 at 24 h [4]: 99 µM; Activity (Leishmania amazonensis [8]): 45.4%; Activity (Leishmania amazonensis [9]): 27.3%; Activity (Leishmania amazonensis [10]): Dose-dependent effect
10 | CC(=O)N(CCCCNC(=O)c1cc(Br)c(Br)[nH]1)CCCNC(=O)c1cc(Br)c(Br)[nH]1 | > 10 | > 100 | > 100 | > 100 | –
11 | O=C(NCCCCNCCCNC(=O)c1ccc(F)[nH]1)c1ccc(F)[nH]1 | > 10 | > 100 | > 100 | > 100 | –
12 | O=C(NCCCCNCCCNC(=O)c1ccc[nH]1)c1ccc[nH]1 | > 10 | > 100 | > 100 | > 100 | –
13 | CC1(C)N=C(N)N=C(N)N1c1ccc(Cl)cc1 [CYCLOGUANIL] | 0.01 | – | – | – | IC50 (Plasmodium falciparum [11]): 0.54 µM
14 | NC[C@H]1[C@@H]2CN3C(=O)c4cc(Br)c(Br)n4[C@H]4NC(N)=N[C@]43[C@H]2[C@@]2(N=C(N)N[C@@H]2O)[C@@H]1Cl | – | – | – | – | IC50 (Leishmania donovani): 1.48 µg/mL (≈ 2.56 µM); IC50 [12]: 0.46 µg/mL (≈ 0.796 µM); IC50 (Plasmodium falciparum [5]): 1.48 µg/mL (≈ 2.56 µM)
